Measured values taken from ChEMBL document CHEMBL1123419, “Synthesis and antiviral activity of sulfonamidobenzophenone oximes and sulfonamidobenzamides” (1986).
In brackets after ≈: the same amount, converted by molar mass.

Key:
Enterovirus [1] = test: Antiviral activity against rhinovirus 1A using plaque-inhibition assay; format: functional; details: read-out: ED50 (the source's name)
In short: (§1)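 Plaque reduction: confluent monolayers were infected with 100-200 PFU. Hela (Ohio) cells were used for rhinoviruses 10 and 1A and coxsackieviruses B4 and A9, CV-1 for poliovirus type 1 Mahoney, and LLC-MK2 for enterovirus 70. Cells were overlaid with 2.0% agar in MEM plus 4% FBS containing serial compound concentrations. Incubation was 37 °C for polio/coxsackie and 33 °C for rhino/enterovirus, with a neutral red (0.004%) second overlay. ED50 was taken from the dose-response curve.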

CV-1 = test: Chemotherapeutic index in CV-1 cells (chemotherapeutic index=50% cytotoxic dose/50% effective dose).; format: functional, Cercopithecidae
In short: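 Index = 50% cytotoxic dose / 50% plaque-inhibition dose. For cytotoxicity, 200 cells/mL in suspension were mixed with 10% FBS MEM carrying serial compound dilutions and incubated 7 days at 37 °C under 5% CO2. Colonies were stained with 1% crystal violet and counted, and the 50% cytotoxic dose was read from the dose-response curve.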

Poliovirus 1 = test: microbe, parasite or virus in culture; format: functional; details: Enterovirus C; read-out: ED50 (the source's name)
Enterovirus [2] = test: Antiviral activity against rhinovirus 10 using plaque-inhibition assay; format: functional; details: read-out: ED50 (the source's name); in short: as §1

Row | Structure (SMILES) | EC50 (Enterovirus [1]) [µg/mL] | Chemotherapeutic index (CV-1) | EC50 (Poliovirus 1) [µg/mL] | EC50 (Enterovirus [2]) [µg/mL]
1 | CCCCCc1ccc(NC(=O)c2ccc(NS(=O)(=O)N(C)C)cc2)cc1 | 0.51 (≈ 1.31 µM) | 4 | 0.32 (≈ 0.822 µM) | 
2 | CN(C)S(=O)(=O)Nc1cccc(C(=O)NC2CCCCC2)c1 |  |  | 28 (≈ 86 µM) | 
3 | CN(C)S(=O)(=O)Nc1cccc(/C(=N/O)c2ccccc2)c1 |  | 24 | 0.79 (≈ 2.47 µM) | 0.54 (≈ 1.69 µM)
4 | CN(C)S(=O)(=O)Nc1cccc(C(=O)Nc2ccccc2)c1 |  |  | 4 (≈ 12.5 µM) | 
5 | CC(C)S(=O)(=O)Nc1cccc(C(=O)Nc2cccc(O)c2)c1 |  |  | 25 (≈ 74.8 µM) | 
6 | CC(C)S(=O)(=O)Nc1cccc(C(=O)Nc2nccs2)c1 |  |  | 25 (≈ 76.8 µM) | 
7 | CC(C)S(=O)(=O)Nc1cccc(C(=O)Nc2ccccc2C(F)(F)F)c1 |  |  | 0.6 (≈ 1.55 µM) | 
8 | COc1ccc(/C(=N\O)c2cccc(NS(=O)(=O)N(C)C)c2)c(OC)c1 |  | 28 | 1 (≈ 2.64 µM) | 0.89 (≈ 2.35 µM)
9 | CN(C)S(=O)(=O)Nc1cccc(NC(=O)c2ccccc2)c1 |  |  | 20 (≈ 62.6 µM) | 
10 | CN(C)S(=O)(=O)Nc1cccc(C(=O)Nc2ccc(Br)cc2)c1 |  |  | 1.7 (≈ 4.27 µM) | 
11 | COc1ccc(/C(=N/O)c2cccc(NS(=O)(=O)N(C)C)c2)cc1 |  | 3.4 | 7.6 (≈ 21.8 µM) | 5.4 (≈ 15.5 µM)
12 | CC(C)S(=O)(=O)Nc1cccc(C(=O)Nc2cccc([N+](=O)[O-])c2)c1 |  |  | > 25 | 
13 | CSc1ccc(/C(=N\O)c2cccc(NS(=O)(=O)N(C)C)c2)cc1 |  | 9 | 0.32 (≈ 0.876 µM) | 0.26 (≈ 0.711 µM)
14 | CC(C)S(=O)(=O)Nc1ccc(C(=O)Nc2ccc(C(F)(F)F)cc2)cc1 |  |  | 0.25 (≈ 0.647 µM) | 
15 | CN(C)S(=O)(=O)Nc1cccc(/C(=N/O)c2ccc(CO)cc2)c1 |  | 55 | 0.4 (≈ 1.14 µM) | 0.37 (≈ 1.06 µM)
16 | CN(C)S(=O)(=O)Nc1cccc(/C(=N/O)c2ccc3c(c2)OCO3)c1 |  |  | 3.4 (≈ 9.36 µM) | 
17 | CN(C)S(=O)(=O)Nc1ccc(C(=O)Nc2ccc(Cl)cc2)cc1 | 0.32 (≈ 0.904 µM) | 220 | 0.5 (≈ 1.41 µM) | 
18 | CCCOc1ccc(NC(=O)c2ccc(NS(=O)(=O)N(C)C)cc2)cc1 |  |  | 0.7 (≈ 1.85 µM) | 
19 | CN(C)S(=O)(=O)Nc1ccccc1C(=O)Nc1ccccc1 |  |  | 25 (≈ 78.3 µM) | 
20 | CCOc1ccc(/C(=N\O)c2cccc(NS(=O)(=O)N(C)C)c2)cc1 |  |  | 5.5 (≈ 15.1 µM) | 
21 | CN(C(=O)c1ccc(NS(=O)(=O)N(C)C)cc1)c1ccc(Cl)cc1 |  |  | > 25 | 
22 | COc1cccc(/C(=N\O)c2cccc(NS(=O)(=O)N(C)C)c2)c1 |  | 74 | 0.34 (≈ 0.973 µM) | 0.41 (≈ 1.17 µM)
23 | CN(C)S(=O)(=O)Nc1ccc(C(=O)Nc2cccc(Cl)c2)cc1 |  |  | 1.6 (≈ 4.52 µM) | 
24 | O=C(Nc1ccccc1)c1cccc(NS(=O)(=O)c2ccccc2)c1 |  |  | 17 (≈ 48.2 µM) | 
25 | COc1ccc(/C(=N\O)c2cccc(NS(=O)(=O)C(C)C)c2)cc1 |  | 32 | 0.36 (≈ 1.03 µM) | 0.62 (≈ 1.78 µM)

Row | Structure (SMILES) | EC50 (Enterovirus [1]) [µg/mL] | Chemotherapeutic index (CV-1) | EC50 (Poliovirus 1) [µg/mL] | EC50 (Enterovirus [2]) [µg/mL]
26 | CC(C)S(=O)(=O)Nc1cccc(C(=O)NC(c2ccccc2)c2ccccc2)c1 |  |  | > 50 | 
27 | CN(C)S(=O)(=O)Nc1cccc(C(=O)Nc2ccc(C(F)(F)F)cc2)c1 |  |  | 0.46 (≈ 1.19 µM) | 
28 | Cc1cccc(NC(=O)c2ccc(NS(=O)(=O)N(C)C)cc2)c1 |  |  | 2.3 (≈ 6.9 µM) | 
29 | CC(C)S(=O)(=O)Nc1cccc(C(=O)NCc2ccco2)c1 |  |  | > 50 | 
30 | CC(C)S(=O)(=O)Nc1cccc(C(=O)Nc2cccc(CO)c2)c1 |  |  | > 50 | 
31 | CC(C)S(=O)(=O)Nc1cccc(C(=O)NCc2ccccc2)c1 |  |  | > 50 | 
32 | CCCCCCc1ccc(NC(=O)c2ccc(NS(=O)(=O)N(C)C)cc2)cc1 | 0.24 (≈ 0.595 µM) | 11 | 0.16 (≈ 0.396 µM) | 
33 | CC(C)c1ccc(NC(=O)c2ccc(NS(=O)(=O)N(C)C)cc2)cc1 | 0.1 (≈ 0.277 µM) | 10 | 0.21 (≈ 0.581 µM) | 
34 | CN(C)S(=O)(=O)Nc1cccc(/C(=N/O)c2ccc(Cl)cc2)c1 |  | 26 | 0.46 (≈ 1.3 µM) | 0.53 (≈ 1.5 µM)
35 | CC(C)S(=O)(=O)n1c(N)nc2ccc(/C(=N/O)c3ccccc3)cc21 [ENVIROXIME] |  |  | 0.032 (≈ 0.0893 µM) | 0.024 (≈ 0.067 µM)
36 | CN(C)S(=O)(=O)Nc1ccc(Cl)c(C(=O)Nc2ccc(Cl)cc2)c1 |  |  | > 50 | 
37 | CN(C)S(=O)(=O)Nc1ccc(C(=O)Nc2ccc(C(F)(F)F)cc2)cc1 | 0.17 (≈ 0.439 µM) | 19 | 0.18 (≈ 0.465 µM) | 
38 | CC(C)S(=O)(=O)Nc1cccc(C(=O)Nc2cccc(Cl)c2)c1 |  |  | 1.5 (≈ 4.25 µM) | 
39 | CC(C)S(=O)(=O)Nc1cccc(C(=O)Nc2ccc(Cl)c(Cl)c2)c1 |  |  | > 25 | 
40 | CN(C)S(=O)(=O)Nc1ccc(C(=O)Nc2ccccc2)cc1 |  |  | 3 (≈ 9.39 µM) | 
41 | CC(C)S(=O)(=O)n1c(N)nc2ccc(/C(=N\O)c3ccccc3)cc21 [ZINVIROXIME] |  | 61 | 0.14 (≈ 0.391 µM) | 0.24 (≈ 0.67 µM)
42 | CCCCc1ccc(NC(=O)c2cccc(NS(=O)(=O)C(C)C)c2)cc1 |  |  | 0.42 (≈ 1.12 µM) | 
43 | COc1ccc(/C(=N\O)c2cccc(NS(=O)(=O)N(C)C)c2)cc1OC |  |  | 0.55 (≈ 1.45 µM) | 
44 | CC(C)S(=O)(=O)Nc1cccc(C(=O)Nc2ccc(F)cc2)c1 |  |  | 4.2 (≈ 12.5 µM) | 
45 | CC(C)S(=O)(=O)Nc1cccc(C(=O)Nc2ccc(Br)cc2)c1 |  |  | 0.7 (≈ 1.76 µM) | 
46 | COCc1ccc(/C(=N\O)c2cccc(NS(=O)(=O)C(C)C)c2)cc1 |  | 68 | 0.22 (≈ 0.607 µM) | 0.98 (≈ 2.7 µM)
47 | COC(=O)c1cccc(NC(=O)c2ccc(NS(=O)(=O)N(C)C)cc2)c1 |  |  | 1.2 (≈ 3.18 µM) | 
48 | Cc1ccc(NC(=O)c2ccc(NS(=O)(=O)N(C)C)cc2)cc1 | 0.38 (≈ 1.14 µM) | 370 | 0.54 (≈ 1.62 µM) | 
49 | CC(C)S(=O)(=O)Nc1cccc(C(=O)Nc2ccccc2N)c1 |  |  | > 50 | 
50 | O=C(Nc1ccccc1)c1cccc(NS(=O)(=O)N2CCCC2)c1 |  |  | 6.4 (≈ 18.5 µM) | 

Row | Structure (SMILES) | EC50 (Enterovirus [1]) [µg/mL] | Chemotherapeutic index (CV-1) | EC50 (Poliovirus 1) [µg/mL] | EC50 (Enterovirus [2]) [µg/mL]
51 | CCCc1ccc(NC(=O)c2ccc(NS(=O)(=O)N(C)C)cc2)cc1 | 0.15 (≈ 0.415 µM) | 6 | 0.16 (≈ 0.443 µM) | 
52 | CN(C)S(=O)(=O)Nc1ccc(C(=O)Nc2ccc(C(C)(C)C)cc2)cc1 |  |  | 0.12 (≈ 0.32 µM) | 
53 | COc1ccc(NC(=O)c2cccc(NS(=O)(=O)N(C)C)c2)cc1 |  |  | 4 (≈ 11.4 µM) | 
54 | CC(C)S(=O)(=O)Nc1cccc(C(=O)Nc2ccc(Cl)cc2)c1 |  |  | 1.2 (≈ 3.4 µM) | 
55 | CN(C)S(=O)(=O)Nc1cccc(/C(=N/O)c2cccc(CO)c2)c1 |  | 20 | 0.5 (≈ 1.43 µM) | 1.6 (≈ 4.58 µM)
56 | CN(C)S(=O)(=O)Nc1ccc(C(=O)Nc2ccccc2Cl)cc1 |  |  | 6.2 (≈ 17.5 µM) | 
57 | CCCCc1ccc(NC(=O)c2ccc(NS(=O)(=O)C(C)C)cc2)cc1 |  |  | 0.16 (≈ 0.427 µM) | 
58 | CN(C)S(=O)(=O)Nc1cccc(C(=O)Nc2cccc(Cl)c2)c1 |  |  | 1.5 (≈ 4.24 µM) | 
59 | CN(C)S(=O)(=O)Nc1ccc(C(=O)Nc2cccc(Br)c2)cc1 |  |  | 5 (≈ 12.6 µM) | 
60 | Cc1ccc(NS(=O)(=O)C(C)C)cc1C(=O)Nc1ccc(Cl)cc1 |  |  | 12 (≈ 32.7 µM) | 
61 | COCc1ccc(/C(=N\O)c2cccc(NS(=O)(=O)N(C)C)c2)cc1 |  | 28 | 0.25 (≈ 0.688 µM) | 0.36 (≈ 0.991 µM)
62 | Cc1ccc(/C(=N\O)c2cccc(NS(=O)(=O)N(C)C)c2)cc1 |  | 86 | 0.44 (≈ 1.32 µM) | 0.41 (≈ 1.23 µM)
63 | CN(C)S(=O)(=O)Nc1cc(C(=O)Nc2ccccc2)ccc1Cl |  |  | 10 (≈ 28.3 µM) | 
64 | CC(C)S(=O)(=O)Nc1cccc(C(=O)NC(C)(C)C)c1 |  |  | > 50 | 
65 | O=C(Nc1ccccc1)c1cccc(NS(=O)(=O)N2CCCCC2)c1 |  |  | 11 (≈ 30.6 µM) | 
66 | COc1ccc(/C(=N\O)c2cccc(NS(=O)(=O)N3CCCC3)c2)cc1 |  |  | 1.1 (≈ 2.93 µM) | 
67 | CN(C)S(=O)(=O)Nc1cccc(C(=O)Nc2ccc(C#N)cc2)c1 |  |  | 5 (≈ 14.5 µM) | 
68 | CC(C)S(=O)(=O)Nc1cccc(C(=O)Nc2ccccc2)c1 |  |  | 7 (≈ 22 µM) | 
69 | COc1ccc(/C(=N/O)c2cccc(NS(=O)(=O)N(C)C)c2)c(OC)c1 |  | 1.8 | 19.5 (≈ 51.4 µM) | 4 (≈ 10.5 µM)
70 | CC(C)S(=O)(=O)Nc1cccc(/C(=N/O)c2ccc(CO)cc2)c1 |  |  |  | 0.39 (≈ 1.12 µM)
71 | CC(=O)c1ccccc1NC(=O)c1cccc(NS(=O)(=O)C(C)C)c1 |  |  | 5 (≈ 13.9 µM) | 
72 | CN(C)S(=O)(=O)Nc1cccc(C(=O)Nc2ccccn2)c1 |  |  | 44 (≈ 137 µM) | 
73 | COC(=O)c1ccc(NC(=O)c2cccc(NS(=O)(=O)C(C)C)c2)cc1 |  |  | 4 (≈ 10.6 µM) | 
74 | CS(=O)(=O)Nc1cccc(C(=O)Nc2ccccc2)c1 |  |  | > 50 | 
